“And” between values parts separate entries of the source, which are not always exact repeats. Equal values may be shown once.

For assay [1], the target named is T1, TLR8 (Homo sapiens, UniProt Q9NR97).
T1 sequence (Q9NR97 27-1041): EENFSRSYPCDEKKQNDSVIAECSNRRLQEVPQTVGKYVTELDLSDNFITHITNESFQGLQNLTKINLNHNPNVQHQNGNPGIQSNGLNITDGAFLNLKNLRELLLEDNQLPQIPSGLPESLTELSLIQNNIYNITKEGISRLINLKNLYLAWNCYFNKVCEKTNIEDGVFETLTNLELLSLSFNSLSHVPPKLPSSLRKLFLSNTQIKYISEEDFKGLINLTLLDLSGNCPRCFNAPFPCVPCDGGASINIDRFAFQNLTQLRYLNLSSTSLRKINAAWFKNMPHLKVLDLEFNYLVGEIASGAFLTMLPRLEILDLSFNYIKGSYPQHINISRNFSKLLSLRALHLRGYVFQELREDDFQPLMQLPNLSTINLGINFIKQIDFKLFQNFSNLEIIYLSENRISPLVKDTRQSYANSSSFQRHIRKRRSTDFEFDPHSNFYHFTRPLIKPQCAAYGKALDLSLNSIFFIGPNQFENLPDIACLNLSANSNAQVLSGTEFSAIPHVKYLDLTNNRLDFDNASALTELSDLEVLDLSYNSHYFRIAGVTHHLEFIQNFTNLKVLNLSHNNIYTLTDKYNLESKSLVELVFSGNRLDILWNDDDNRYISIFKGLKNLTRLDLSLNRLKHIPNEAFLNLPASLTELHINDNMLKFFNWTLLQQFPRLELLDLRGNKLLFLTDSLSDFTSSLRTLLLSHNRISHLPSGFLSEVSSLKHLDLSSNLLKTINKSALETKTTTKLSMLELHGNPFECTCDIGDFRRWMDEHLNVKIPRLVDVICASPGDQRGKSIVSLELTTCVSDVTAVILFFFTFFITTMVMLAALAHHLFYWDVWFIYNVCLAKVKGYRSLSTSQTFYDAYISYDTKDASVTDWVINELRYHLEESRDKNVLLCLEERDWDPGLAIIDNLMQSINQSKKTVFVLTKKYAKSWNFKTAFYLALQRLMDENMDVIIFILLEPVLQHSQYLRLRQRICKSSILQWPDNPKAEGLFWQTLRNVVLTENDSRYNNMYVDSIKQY
The experiment in a line: Human neutrophil ROS production, TL8-506 stimulation. In kind it is cell-based. The gist of the method:
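Cells were pre-treated 30 min with increasing concentrations of test compound or 0.1% v/v DMSO. They were then stimulated 30 min at 37°C, 5% CO2 with TL8-506 or PMA (50 ng/mL). ROS was detected with 2 μM dihydrorhodamine for 15 min at 37°C and read by flow cytometry. Signals were normalized to vehicle; viability was checked by CellTiter-Glo.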

Assay [2] has as its target T2, TLR7 (Homo sapiens, UniProt Q9NYK1).
T2 sequence (Q9NYK1 27-1049): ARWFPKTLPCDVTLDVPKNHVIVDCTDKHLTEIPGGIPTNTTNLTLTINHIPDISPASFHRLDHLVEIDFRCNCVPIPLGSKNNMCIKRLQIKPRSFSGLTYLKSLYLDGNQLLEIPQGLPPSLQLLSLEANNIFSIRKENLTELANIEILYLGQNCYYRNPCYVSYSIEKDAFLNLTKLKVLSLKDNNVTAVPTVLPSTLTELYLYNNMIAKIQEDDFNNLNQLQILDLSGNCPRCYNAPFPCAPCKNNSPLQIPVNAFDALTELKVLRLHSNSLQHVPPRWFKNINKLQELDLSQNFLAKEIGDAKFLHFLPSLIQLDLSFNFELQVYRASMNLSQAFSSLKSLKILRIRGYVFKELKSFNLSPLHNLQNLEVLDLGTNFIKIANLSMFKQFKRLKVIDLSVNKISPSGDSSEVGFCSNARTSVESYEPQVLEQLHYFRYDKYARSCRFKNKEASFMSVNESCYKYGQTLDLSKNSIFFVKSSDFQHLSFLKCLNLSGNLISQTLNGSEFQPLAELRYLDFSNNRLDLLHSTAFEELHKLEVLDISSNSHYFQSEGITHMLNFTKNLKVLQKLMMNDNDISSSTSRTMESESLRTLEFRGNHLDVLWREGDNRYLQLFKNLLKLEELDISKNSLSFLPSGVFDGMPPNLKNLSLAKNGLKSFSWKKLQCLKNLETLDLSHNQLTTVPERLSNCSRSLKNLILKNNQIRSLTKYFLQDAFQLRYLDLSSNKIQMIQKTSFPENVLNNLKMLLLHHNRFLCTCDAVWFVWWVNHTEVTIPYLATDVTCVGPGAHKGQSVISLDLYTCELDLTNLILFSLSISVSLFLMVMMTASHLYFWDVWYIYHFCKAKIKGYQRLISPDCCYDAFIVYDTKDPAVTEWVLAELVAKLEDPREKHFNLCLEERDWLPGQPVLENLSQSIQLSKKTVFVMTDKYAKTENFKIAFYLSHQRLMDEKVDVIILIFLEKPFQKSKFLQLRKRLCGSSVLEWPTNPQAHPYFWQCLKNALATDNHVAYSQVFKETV
Put plainly: Ramos Blue NF-κB/AP-1 reporter B cell line, TLR7 stimulation. The note with it: Ramos cells, mean ± SD. In kind it is cell-based. In outline: (§1)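 Ramos Blue B reporter cells were pre-treated 30 min at 37°C, 5% CO2 with increasing concentrations of test compound or 0.25% v/v DMSO. They were then stimulated with the respective agonist, and reporter activity was read.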

The target of assay [3] is NOD1 (Homo sapiens, UniProt Q9Y239). The experiment in a line: Ramos Blue reporter B cell line, Tri-DAP stimulation. The class given is cell-based. To be noted: Ramos cells; up to 10 μM; n = 4, data not shown. In outline: as §1
Chain of NOD1 (Q9Y239 whole entry): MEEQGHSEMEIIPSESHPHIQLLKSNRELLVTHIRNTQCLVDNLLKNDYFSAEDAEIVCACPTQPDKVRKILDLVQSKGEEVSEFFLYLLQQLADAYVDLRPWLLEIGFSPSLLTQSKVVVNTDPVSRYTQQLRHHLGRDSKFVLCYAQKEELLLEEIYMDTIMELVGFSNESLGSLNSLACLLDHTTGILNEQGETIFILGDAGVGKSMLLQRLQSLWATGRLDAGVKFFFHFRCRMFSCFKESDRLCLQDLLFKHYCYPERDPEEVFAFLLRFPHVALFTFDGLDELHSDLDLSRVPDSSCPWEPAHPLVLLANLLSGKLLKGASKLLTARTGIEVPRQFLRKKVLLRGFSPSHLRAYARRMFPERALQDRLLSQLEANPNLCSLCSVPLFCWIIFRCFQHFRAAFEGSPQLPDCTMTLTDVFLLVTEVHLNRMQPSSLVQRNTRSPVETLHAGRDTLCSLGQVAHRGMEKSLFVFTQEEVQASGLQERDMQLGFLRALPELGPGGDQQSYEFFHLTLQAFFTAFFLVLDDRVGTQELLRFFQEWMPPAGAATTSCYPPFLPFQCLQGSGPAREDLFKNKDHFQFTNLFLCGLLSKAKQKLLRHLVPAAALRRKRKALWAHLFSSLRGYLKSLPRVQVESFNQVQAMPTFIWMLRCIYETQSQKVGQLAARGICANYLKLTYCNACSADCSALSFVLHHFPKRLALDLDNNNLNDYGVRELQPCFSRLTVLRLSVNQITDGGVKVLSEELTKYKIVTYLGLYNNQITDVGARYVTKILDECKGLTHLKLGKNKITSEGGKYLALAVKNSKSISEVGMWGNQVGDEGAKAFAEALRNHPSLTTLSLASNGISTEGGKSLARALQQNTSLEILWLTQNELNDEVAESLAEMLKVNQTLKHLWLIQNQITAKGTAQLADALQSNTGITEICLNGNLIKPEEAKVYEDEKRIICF
In assay [4] the target is T2, TLR7. Put plainly: HEK293-NFkB-luciferase reporter cells transfected with TLR7, R848 stimulation. In kind it is cell-based. The note with it: IC50, TLR7 response in HEK transfectants, mean ± SD. The gist of the method:
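HEK293-NFkB-luciferase cells stably expressing HA-tagged human TLR7 or TLR8 were pre-treated 60 min at 37°C, 5% CO2 with increasing concentrations of test compound or 0.25% v/v DMSO. They were then stimulated 6 h with R848: 0.3 μM for TLR7, 4 μM for TLR8. Luciferase activity […] was read by Bright-Glo luminescence.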
In general terms: Reporter assays use an easily measured gene product as a stand-in for the process of interest.

In assay [5] the test system is NZB/W F1 mice. Put plainly: NZB/W F1 model repeated at a different site, therapeutic twice-daily oral dosing. In kind it is in vivo, mouse. In outline:
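This repeat NZB/W F1 study had three differences. Mice were included at dipstick proteinuria score 2 (0.3–1 mg/mL), proteinuria was scored by dipstick, and test compound was given orally b.i.d. rather than in food. Kidney IgM and IgG deposits were quantified as positively stained area over total section area on ten sections per mouse, then averaged.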

Setting [6] is: therapeutic b.i.d. p.o. after robust proteinuria.

As to `Cc1cc(N2CCc3c(c(C)nn3CC34CCC(NC(=O)[C@@H]5COCCN5)(CC3)CC4)C2)c2cnn(C)c2n1` [MHV370, (S)-N-(4-((5-(1,6-dimethyl-1H-pyrazolo[3,4-b]pyridin-4-yl)-3-methyl-4,5,6,7-tetrahydro-1H-pyrazolo[4,3-c]pyridin-1-yl)methyl)bicyclo[2.2.2]octan-1-yl)morpholine-3-carboxamide], the IC50 in assay [1] is 5.2 ± 1.5 nM; in assay [2] (IC50, CL307-driven reporter gene activity, CL307), 15 ± 10 nM; in assay [2] (read-out: IC50, R848-driven reporter gene activity, R848), 7 ± 0.1 nM; in assay [4], 1 nM and 1.1 nM. Moreover, the “interference with NOD1-driven activity” value in assay [3] is “did not interfere”. Moreover, the “IgM and IgG deposition in kidneys (histology)” value in assay [5] (therapeutic b.i.d. p.o.) is “substantially reduced”. The “proteinuria (dipstick score)” value in assay [5] (setting [6]) is “reduced proteinuria”. In addition, the survival entry in assay [5] (setting [6]) is on record as “increased survival”.

As a reminder, the IC50 is the midpoint of a concentration-inhibition curve.

The record behind these values is paper PMC10213863 (Cell Reports Medicine, 2023).
